{"data": "Assay results gathered from unrelated publications", "observed": "enzyme activity", "mode": "inhibitor", "KIT D816V": "Mast/stem cell growth factor receptor Kit (KIT, Homo sapiens, UniProt P10721, D816V)", "KIT T670I": "Mast/stem cell growth factor receptor Kit (KIT, Homo sapiens, UniProt P10721, T670I)", "KIT": "Mast/stem cell growth factor receptor Kit (KIT, Homo sapiens, UniProt P10721)", "note": "Protocols differ between the studies behind these lines."}
{"SMILES": "CC/C(=N\\NC(=O)NCc1cccc(O)c1)c1ccc(O)c(C)c1O", "target": "KIT D816V", "tested at": "0.1 µM", "inhibition": "1.4%"}
{"SMILES": "COc1cc2ncnc(Nc3ccc(Oc4ccccc4)c(C)c3C)c2cc1OC", "target": "KIT T670I", "tested at": "1 µM", "inhibition": "-7%"}
{"SMILES": "CS(=O)(=O)Nc1cccc(-c2csc(NC(=O)CSc3nc4nccnc4c(=O)n3CCc3ccccc3)n2)c1", "target": "KIT D816V", "tested at": "10 µM", "inhibition": "-1%"}
{"SMILES": "COc1cc2ncnc(Nc3ccc(Oc4ccccc4)cc3C)c2cc1OC", "target": "KIT T670I", "tested at": "1 µM", "inhibition": "-9%"}
{"SMILES": "CN(C)C1CCN(CC#Cc2nn(C3CCCC3)c3nc(NCc4ccccc4)ncc23)C1 (stereo not drawn)", "target": "KIT", "technique": "FRET", "tested at": "0.1 µM", "inhibition": "1%"}
{"SMILES": "COc1cc2nccc(Oc3ccc(NC(=O)c4c5n(n(-c6ccc(F)cc6)c4=O)CCCC5)cc3)c2cc1OC", "target": "KIT", "tested at": "0.1 µM", "inhibition": "-1%"}
{"SMILES": "O=C(CSc1nc2nccnc2c(=O)n1CCc1ccccc1)Nc1nccs1", "target": "KIT D816V", "tested at": "10 µM", "inhibition": "6%"}
{"SMILES": "CN1CC(Oc2cnc(C#N)cc2-c2ccn3nc(NC(=O)C4CC4)cc3c2)C1", "target": "KIT", "tested at": "1 µM", "inhibition": "4%"}
{"SMILES": "COc1cc(-c2cc(-c3ccc(N4CCNCC4)cc3)cnc2N)cc(OC)c1OC", "target": "KIT T670I", "tested at": "0.1 µM", "inhibition": "3%"}
